# The full list was thinned out, with hits kept by preference.
# bCat KO growth: primary screen for growth suppressors in beta-catenin knockout HCT116 cells (colon tumor, human); HCT116 beta-catenin knockout viability, CellTiter-Glo, 60 h; hits give low values; viability, % at 10 µM; 1.5% of 140,000 active; AID 818, 2007;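 active = viability at or under a set limit, the compound median less 4 SD, cut at about 6% in these data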;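 note: 0% = Hyamine 1622 control at 20 µM and 100% = untreated cell control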
# HCT116 PTEN-null: growth suppression of PTEN-null HCT116, primary screen, cell-based, CellTiter-Glo. HCT116 PTEN-null viability, 60 h; hits give low values. viability, % at 10 µM. 1.2% of 140,000 active. AID 827, 2007;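 active = viability at or below a set limit, 4 SD under the median of all tested compounds, cut at about 3.7% in these data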;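 note: PTEN knockout HCT116 line with beta catenin targeted HCT116 as companion control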
# HUVEC inhibit: inhibitors of HUVEC proliferation, primary screen, cell-based, 384-well; CellTiter-Glo luminescence, 72 h; hits give low values; viability, % at 10 µM (by protocol); 1.1% of 86,000 active; AID 648, 2007;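 active = viability at or below 30%; inactive = viability above 30%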;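 note: 100% = median luminescence of DMSO-only cell control wells on each plate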
# Fibroblast inh: antiproliferative effect on LL 47 fibroblasts – human, LL 47 cells, CellTiter-Glo luminescence, primary screen; 1.1% of 85,000 active; AID 719, 2007; LL 47 human lung fibroblast viability, ATP luminescence; hits give low values; viability, % at 10 µM;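 active = viability at or below 50% in the single dose screen; inactive = viability above 50%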;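 note: compound exposure lasted 72 h before the ATP readout; 100% = median luminescence of untreated cell-only wells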
#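 Test system: LL 47 human lung fibroblasts; Quantity: 1,150 cells/well; Buffer or medium: IMEM plus 15% FBS; Dosing: tenfold compound dosing solution, DMSO at 0.1%; Timing: overnight cell rest, 72 h compound treatment at 37 °C; Detection: ATP-based CellTiter-Glo luminescent readout; Read-out basis: viability percentage against median untreated-cell control; Controls: cell-only wells, no compound.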
# H69AR growth 86K: proliferation blockers of H69AR lung cancer cells, primary screen, cell-based, human, 86K library. H69AR lung tumor viability, ATP luminescence, 72 h; hits give low values. viability, % at 10 µM. 6% of 85,000 active. AID 598, 2007;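 active = viability at or below 40%; inactive = viability above 40%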;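 note: multidrug resistant small cell line overexpressing MRP-1 efflux transporter; 100% = mean luminescence of untreated control wells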
# An asterisk follows results filed as active; / = no result shown.
SMILES,bCat KO growth,HCT116 PTEN-null,HUVEC inhibit,Fibroblast inh,H69AR growth 86K
COc1cc(C2c3c(oc4ccc(C)cc4c3=O)C(=O)N2c2cc(C)ccn2)cc(OC)c1OC (stereo unspecified),/,/,70,62,32*
COc1ccc(C(=O)Cn2c(C(=O)/C=C/c3ccccc3)nc3ccccc32)cc1,2.4*,3.7*,/,/,/
Cc1c(NC(=O)C(C)OC(=O)c2ccc(Cl)nc2)c(=O)n(-c2ccccc2)n1C (stereo unspecified),94,102,/,/,/
Cc1ccc(C)c(C(=O)Cn2ncc(Cl)c(Cl)c2=O)c1,1.8*,1.3*,2.2*,2.1*,0.4*
CCCOc1c(Br)cc(/C=N/O)cc1OC,109,94,63,98,30*
Cc1cccc(-c2cc3nc4c(c(N5CCC6(CC5)OCCO6)n3n2)CCCC4)c1,/,/,84,88,31*
Fc1ccc(-c2ccc(/C=N\n3cnnc3)o2)cc1Cl,103,97,/,/,/
O=C(CN1C(=O)COc2ccc(S(=O)(=O)N3CCCC3)cc21)NC1CCCCCCC1,76,88,/,/,/
Cc1cc(NC(=O)CN2CC3CC(C2)c2cccc(=O)n2C3)nc2c1c(=O)oc1ccccc12 (stereo unspecified),/,/,89,99,91
CCOC(=O)/C=C/C(=O)Nc1ccccc1C(=O)NC1CCCCC1,20,20,/,/,/
Cc1ccc(-c2nn(C)c(=O)c3ccccc23)cc1CNC(=O)Cn1nc(-c2ccccc2)c2ccccc2c1=O,89,101,86,99,1.6*
Cc1nc(-c2ccc(O)c(O)c2)cs1,10,10,69,74,45
CCOC(=O)Cn1c(=O)oc2cc(S(=O)(=O)Nc3ccc(N(CC)CC)cc3C)ccc21,6,21,2.4*,6.0*,94
CCOC(=O)c1sc(NC(=O)CCn2nnc3ccccc32)c(C(=O)OCC)c1C,/,/,57,95,36*
ClC(Cl)(c1nnnn1-c1ccccc1)c1nnnn1-c1ccccc1,1.3*,1.9*,/,/,/
Cc1cccc(Nc2nc(N)c([N+](=O)[O-])c(N3CC(C)CC(C)C3)n2)c1 (stereo unspecified),1.4*,1.8*,/,/,/
Cc1ccc(C)c(C(=O)CN2C(=O)NC3(CCC(C)CC3)C2=O)c1 (stereo unspecified),91,89,/,/,/
COc1c([N+](=O)[O-])c(=O)n(-c2ccccc2)c2ccccc12,80,95,/,/,/
Cc1ccc2cc3c(N)[nH]nc3nc2c1,78,83,/,/,/
CC12CC(c3ccccc3O1)N(C(=O)c1ccco1)C(=S)N2c1ccc(F)cc1 (stereo unspecified),66,55,60,87,6.4*
Cc1cccc(-n2c(SCc3ccc(C#N)cc3)nnc2-c2c[nH]c3ccccc23)c1,76,80,/,/,/
CCOC(=O)C1=C(C)N=c2s/c(=C/c3ccccc3)c(=O)n2C1c1ccc(OC)c(OC)c1 (stereo unspecified),61,52,/,/,/
COc1ccc(/C=N/n2cc(-c3ccc(OC)cc3)nc2N)cc1,64,81,84,94,25*
N#Cc1c(-c2ccc(Cl)cc2)ccn2nc(C3CCCCC3)nc12,97,93,94,86,31*
CN(/N=C/c1cccs1)c1cc(=O)n(C)c(=O)[nH]1,89,90,15*,104,94
SMILES,bCat KO growth,HCT116 PTEN-null,HUVEC inhibit,Fibroblast inh,H69AR growth 86K
O=C(NCc1ccco1)c1cc2n(n1)C(C(F)(F)F)CC(c1ccc(Cl)c(Cl)c1)N2 (stereo unspecified),93,83,73,95,31*
CSc1ccc(/C=C/C(=O)c2ccc(NC(C)=O)cc2)cc1,95,105,/,/,/
CCOC(=O)C1C(=O)C=C(/C=C/c2ccc(N(C)C)cc2)CC1c1ccccc1 (stereo unspecified),95,98,/,/,/
COc1ccc(-c2nnc3ccc(SCC(=O)Nc4nc5ccccc5s4)nn23)cc1OC,92,83,/,/,/
O=C(Oc1ccc(Cl)c2cccnc12)C12CC3CC(CC(C3)C1)C2,18,10,/,/,/
COc1ccccc1/C=C/C=N/NC(=O)c1ccncc1,68,71,/,/,/
O=C(COc1ccccc1[N+](=O)[O-])N/N=C/c1cccs1,93,95,/,/,/
